An excerpt weighted towards active compounds, which were near 3.7% of everything screened.
eIF4E 4G PPI: eIF4E–eIF4G protein interaction inhibitors, primary screen, biochemical, uHTS, TR-FRET, eIF4GI fragment; TR-FRET eIF4E-eIF4GI(517-606) binding, 2 h; inhibition, % at 21.7 µM; 220,000 tested, 0.37% active; AID 782, 2007;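 note: 0% = full FRET control wells and 100% = background wells lacking eIF4GI fragment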
EBV gp42 inh: Epstein-Barr virus gp42 inhibitors, primary screen, biochemical, uHTS, fluorescence polarization; Glycoprotein 42 (Epstein-Barr virus (strain AG876)), Q1HVG2; Fluorescence polarization binding assay, mP read-out; inhibition, % (tested at 21.74 µM); 220,000 tested, 0.42% active; AID 1085, 2008; in the data active = inhibition above about 50%
WT yeast gro inh: growth inhibition of WT strain, primary screen, mitochondrial fusion inhibitor project, WT and mutant strains, chemical genetic. mitochondrial fusion phenotypic screen. inhibition, % at 10 µM. 190,000 tested, 2.1% active; in the data active = inhibition above about 58%; tested in S. cerevisiae
14-3-3 Bad inh: inhibitors of 14-3-3 zeta/Bad binding, primary screen, biochemical, TR-FRET, bovine 14-3-3 zeta | 14-3-3 protein zeta/delta (Bos taurus), P63103 | TR-FRET 14-3-3zeta/Dy647-pBad peptide displacement, 1 h | inhibition, % at 21.7 µM | 220,000 tested, 0.71% active | AID 781, 2007;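 active = inhibition above about 70%, limit read from the data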;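 note: 0% = full 14-3-3 plus peptide FRET controls and 100% = background without 14-3-3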
Target sequence (P63103 whole entry, looked up): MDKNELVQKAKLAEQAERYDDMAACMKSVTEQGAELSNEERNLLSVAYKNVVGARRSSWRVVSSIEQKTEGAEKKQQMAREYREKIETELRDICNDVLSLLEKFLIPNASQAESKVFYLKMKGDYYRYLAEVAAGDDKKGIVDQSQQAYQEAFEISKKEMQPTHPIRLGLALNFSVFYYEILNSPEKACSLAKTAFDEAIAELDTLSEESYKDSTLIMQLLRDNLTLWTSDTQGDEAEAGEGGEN
NCF1 inh: p47phox/p22phox peptide binding inhibitors, primary screen, biochemical, uHTS, NADPH oxidase regulatory subunit | 220,000 tested, 0.53% active | AID 1274, 2008 | Neutrophil cytosol factor 1 (Homo sapiens), P14598 | fluorescence polarization, 2 h | inhibition, % at 24.7 µM;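 note: 0% = p47phox with labelled peptide and 100% = labelled peptide alone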
Target sequence (P14598 whole entry, looked up): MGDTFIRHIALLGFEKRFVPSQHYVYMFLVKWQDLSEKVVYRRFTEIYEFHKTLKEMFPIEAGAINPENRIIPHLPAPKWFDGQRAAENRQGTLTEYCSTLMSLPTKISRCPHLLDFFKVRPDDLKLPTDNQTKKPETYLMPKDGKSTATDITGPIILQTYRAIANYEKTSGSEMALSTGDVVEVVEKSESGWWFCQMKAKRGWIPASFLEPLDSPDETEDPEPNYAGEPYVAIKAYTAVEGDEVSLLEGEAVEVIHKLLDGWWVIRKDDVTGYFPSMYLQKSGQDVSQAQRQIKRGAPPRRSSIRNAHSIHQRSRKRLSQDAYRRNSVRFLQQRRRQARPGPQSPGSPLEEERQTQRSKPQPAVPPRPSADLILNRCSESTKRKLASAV
RBBP9 inhibitor: human RBBP9 inhibitors, primary screen, biochemical, fluorescence polarization, FP-Rh probe, HTS; recombinant RBBP9; Serine hydrolase RBBP9 (Homo sapiens), O75884; 220,000 tested, 0.2% active; AID 1515, 2009; inhibition, % at 7.94 µM;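 active = inhibition above the campaign mean of all tested compounds plus 3 SD, cut at about 14% in these data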;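 note: plate controls were DMSO wells with RBBP9 for no effect and wells lacking RBBP9 protein for full effect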
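Material: RBBP9 protein. Amount: RBBP9 at 2.5 µM in dispensed solution, before mixing. Schedule: 30 min then 45 min, 25 °C. Medium: Tris buffer pH 8.0, NaCl, Pluronic. Measured by: fluorescence polarization. Measure: percent inhibition from mP, scaled between DMSO and no-protein wells. Replication: one well per compound.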
* marks the source's active call; other numbers are inactive results; / = no result shown; [ ] = dose if it differs, or a comment.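 Rule for the calls, unless noted: active = inhibition above about 30% (limit read from the data); inactive = the rest.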

SMILES | eIF4E 4G PPI | EBV gp42 inh | WT yeast gro inh | 14-3-3 Bad inh | NCF1 inh | RBBP9 inhibitor
C=CCc1cc(C)ccc1OCCOCCn1ccnc1 | -4 | 3 | 34 | 1 | -6 | -8
CCN(CC)c1ccc(/C=C(\C#N)c2ccccn2)cc1 | -2 | -69 | 68* | -15 | -11 | -2
CN(c1ccccc1)c1cc(=O)[nH]c(=O)[nH]1 | 13 | -11 | -16 | -3 | -4 | -7
Cc1cc(C)c(C#N)c(SCC(=O)C2CC2)n1 | -2 | -10 | / | -10 | 3 | 8
COC(=O)c1ccc(C(=O)OC)c(=O)[nH]1 | 0 | -17 | / | 8 | -3 | 6
CCc1c(C)c(C#N)c2nc3ccccc3n2c1NCCN(C)C | -16 | -7 | 41 | 1 | -16 | -1
CNC(=S)Nc1cccc(C(=O)OC)c1 | -1 | 3 | / | -4 | -1 | -3
CCCC[C@@H]1CNC(=S)N1CCC12CC3CC(CC(C3)C1)C2 | -4 | 0 | 65* | 3 | 0 | 0
COc1ccc(OC)c(-c2csc(N(CC3CCCO3)C(=O)Cc3ccccc3)n2)c1 (stereo not drawn) | -1 | -6 | -7 | -9 | -9 | -7
CN1C(=O)/C(=C/c2cc(N=Nc3ccccc3)ccc2O)SC1=S | 2 | 4 | 96* | 7 | -21 | -5
O=C(O)c1ccc(Oc2cccc([N+](=O)[O-])c2)cc1C(=O)O | -3 | -8 | -3 | 74* | -4 | -7
CC(=O)Nc1ccc(Sc2ncnc3scc(-c4ccccc4)c23)cc1 | 4 | -7 | 79* | -8 | -4 | -10
COc1ccc(SN=C2C(C)=CC(=O)C=C2C)cc1 | -7 | -3 | 12 | -11 | 38* | -4
CC(C)(C)[C@@H]1C=C(C(=O)N2CCN(Cc3ccc4c(c3)OCO4)CC2)O[C@H](OCc2ccc(CO)cc2)C1 | -3 | -3 | 94* | -9 | / | -3
O=C(Oc1cccc2c(O)cccc12)c1ccccc1 | 4 | 11 | 60* | -5 | -13 | 3
CCc1nc(SCc2nc3ccccc3[nH]2)c2oc3ccccc3c2n1 | 3 | 6 | 74* | 9 | -5 | 7
CC1=C(C(=O)N2CCCCC2)C2(CCC(C)CC2)OC1=O (stereo not drawn) | 1 | 5 | 13 | -27 | -7 | -3
O=C1CN(C(=O)c2ccccc2F)c2ccccc2N1 | -1 | -13 | -13 | -3 | -7 | -2
Cc1ccccc1NC(=S)N/N=C1\CC(C)(C)Oc2ccc(O)cc21 | -1 | -2 | -6 | -19 | -5 | 3
CC1=C(C#N)c2nc(N)c(C#N)c(C)c2/C1=C\c1ccc(-c2ccccc2C(=O)O)o1 | 12 | 8 | -3 | 56 | 37* | -5
COc1ccc(C(=O)c2c(C(F)(F)F)oc3c2C(=O)c2ccccc2C3=O)cc1OC | 5 | -5 | 90* | -16 | -15 | 3
CCOCCCN(C(=O)Cn1nnc(-c2ccc(C)o2)n1)C(C(=O)NCC1CCCO1)c1ccc(F)cc1 (stereo not drawn) | -1 | 3 | / | 0 | -4 | 0
CCOC(=O)C1=C(C)NC(SC)=C(C#N)C1CC(C)C (stereo not drawn) | 44* | -17 | / | -3 | 0 | -1
Cc1ccc2c(c1C)NC(=O)C21N2CCCC2C(C(=O)c2ccc3ccccc3c2)C12C(=O)Nc1ccccc12 (stereo not drawn) | 0 | -8 | / | -1 | -25 | -3
COc1cc(OC)nc(Oc2ccccc2C(=O)Oc2cccc(C)c2)n1 | 6 | 2 | 60* | 24 | 3 | -2
SMILES | eIF4E 4G PPI | EBV gp42 inh | WT yeast gro inh | 14-3-3 Bad inh | NCF1 inh | RBBP9 inhibitor
CC(C)c1ccc(OCc2nc(-c3ccccn3)no2)c(Br)c1 | 4 | -11 | 79* | 3 | -24 | -4
Cc1c(C(=O)Nc2ccccc2[N+](=O)[O-])csc1-c1ccccc1 | 2 | -14 | 74* | -1 | -4 | -10
Cn1c(OCc2ccc3c(c2)OCO3)nc2c1c(=O)n(Cc1ccc(Cl)c(Cl)c1)c(=O)n2C | -2 | -21 | -3 | -2 | 55* | -12
Cc1cccc(CSCCNC(=O)Nc2ccccc2)c1 | -1 | -8 | 25 | 4 | -2 | -6
COc1cccc(-c2nc(=S)c3c(o2)CCCC3)c1 | 0 | 2 | 68* | -8 | -18 | -5
Cc1ccc(OC(=O)c2cc(C)nn2C(C)(C)C)cc1 | -4 | -4 | / | 0 | -1 | -3
C=CCOc1ccnc(-c2ccccc2)n1 | 2 | -2 | / | 2 | -7 | 3
Cc1ccc(C(=O)/C=C/c2c[nH]c3ccccc23)cc1 | -1 | -29 | 32 | -3 | -60 | -9
CC(C)=CCC/C(C)=C/COc1ccc2ccc(=O)oc2c1 | 5 | -8 | 61* | -3 | -8 | -5
C[N+](C)(C)c1ccc(/C=N/Nc2nc(Cl)c(C#N)c(Cl)c2Cl)cc1 | 30*[fluorescence artefact?] | -98 | 54 | 40 | 16 | 5
CCOC(=O)C1CCCN(Cc2cccc(Cl)c2)C1 (stereo not drawn) | 4 | -10 | 0 | 66 | 9 | -4
CC(=O)Nc1ccc(C(=O)Nc2nc(-c3ccccn3)cs2)cc1 | -1 | 12 | 7 | -6 | -4 | -7
COc1cc(OC)c(C2CC(=O)N3CN(c4ccccc4)CSC3=C2C#N)cc1OC (stereo not drawn) | 4 | -17 | -8 | 8 | 9 | 9
CCN=C(N/N=C/c1ccc([N+](=O)[O-])cc1)SC | 31*[fluorescence artefact?] | -68 | -42 | 65 | -5 | -7
CN1c2cccc3cccc(c23)N(C)C1c1cccs1 | 5 | 1 | 5 | 6 | 16 | -2
COC(CNC(=O)c1ccc2c3c(onc13)-c1ccccc1C2=O)OC | 2 | 190* | / | 7 | -95 | 12
COc1cc(-c2[nH]ncc2CN2CCCC2c2nonc2C)cc(OC)c1OC (stereo not drawn) | -1 | -4 | 16 | 0 | 3 | -6
COc1cc(/C=N/N=C/c2c[nH]c(=O)c(C#N)c2Nc2ccccc2)ccc1O | -6 | -1 | / | 0 | 6 | 1
Cc1ccc(N(C(=O)c2ccccc2Cl)C2=NC(C)CS2)c(C)c1 (stereo not drawn) | 4 | 0 | 72* | 1 | 1 | -3
